Assay [1] concerns Plasmodium falciparum. Briefly: Non-competitive inhibition of Plasmodium falciparum IspD at 19.5 to 625 uM in presence of CTP by lineweaver-burk plot analysis. The conditions noted are these: dose 19.5-625 µM. In a few lines: (§1)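 LC-MS IspD assay without coupling enzymes: 0.1 μM PfIspD, 2.0 mM MgCl2 in 100 mM Tris-HCl pH 7.6, 1 mM DTT, preincubated with inhibitor 10 min at 37 °C. One substrate varied 0–500 μM with the other at 500 μM; 40 min at 37 °C, heat-stopped at 95 °C. CDP-ME product quantified by HILIC LC-MS/MS with internal standard; Lineweaver–Burk plots.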

For assay [2], the system named is Plasmodium falciparum. Briefly: Uncompetitive inhibition of Plasmodium falciparum IspD at 19.5 to 625 uM in presence of MEP by lineweaver-burk plot analysis. To be noted: dose 19.5-625 µM. The essentials: as §1

The source made the active and inactive calls. The calls are words filed in the database; no cut-off is given here.

For the compound `N#Cc1ccc(NC(=O)Nc2cccc(S(=O)(=O)N3CCCC3)c2)cc1`, the inhibition result in the assay with Plasmodium falciparum [1] and with Plasmodium falciparum [2] was “Active” throughout.
